Only some compounds are listed: those with a hit (about 3.2% of all), similar ones and a draw of the others.
LEDGF integ inh: blocks HIV-1 LEDGF/p75-dependent DNA integration; TR-FRET IN-LEDGF/p75 DNA integration, Eu/Cy5; inhibition, % at 3.7 µM; 370,000 compounds, 0.64% hits; AID 743269;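 active = inhibition above the screen-wide mean plus 3 SD, cut at about 13% in these data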;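 also: signal is the Cy5 over europium emission ratio at 671 and 618 nm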
mABHD4 FP: inhibits mouse alpha/beta hydrolase domain 4; AID 720543; inhibition, % at 8.92 µM; 370,000 compounds, 0.54% hits; purified mABHD4, FP-Rh probe fluorescence polarization;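 active = inhibition exceeding the mean over every tested compound plus 3 SD, cut at about 30% in these data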
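system = mouse ABHD4 enzyme, wild type | medium = HEPES pH 7.0, NaCl, Pluronic buffer | also added = FP-Rh probe | incubation = Enzyme–compound pre-incubation 45 min, then probe 60 min, both 25 °C | technique = fluorescence polarization, excitation 525 nm, emission 598 nm, BODIPY TMR filters | controls = S159A mutant high control, sample median low control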
rCAG binder: binds r(CAG) RNA repeats. AID 651821. inhibition, % at 3 µM. r(CAG) RNA repeat, TO-PRO-1 dye displacement fluorescence. 370,000 compounds, 1.3% hits;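 active = inhibition above the plate cutoff, the mean of all test compounds on that plate plus 3 SD, cut at about 35% in these data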;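 also: higher means more dye released from RNA so lower well fluorescence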
PRMT1 FP inh: inhibitors of human PRMT1. Q99873. recombinant PRMT1, activity-based probe fluorescence polarization. inhibition, % at 2.79 µM. 370,000 compounds, 1.3% hits;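 active = inhibition above about 21% made by adding two undisclosed values, limit read from the data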
HTRA1 inhibitor: HTRA1 (human) protease inhibition | recombinant HTRA1, FP-rhodamine activity-based probe, fluorescence polarization | inhibition, % at 5.96 µM | Q92743 | 340,000 compounds, 0.5% hits; in the data active = inhibition above about 36%
Target sequence (Q92743 whole entry, looked up): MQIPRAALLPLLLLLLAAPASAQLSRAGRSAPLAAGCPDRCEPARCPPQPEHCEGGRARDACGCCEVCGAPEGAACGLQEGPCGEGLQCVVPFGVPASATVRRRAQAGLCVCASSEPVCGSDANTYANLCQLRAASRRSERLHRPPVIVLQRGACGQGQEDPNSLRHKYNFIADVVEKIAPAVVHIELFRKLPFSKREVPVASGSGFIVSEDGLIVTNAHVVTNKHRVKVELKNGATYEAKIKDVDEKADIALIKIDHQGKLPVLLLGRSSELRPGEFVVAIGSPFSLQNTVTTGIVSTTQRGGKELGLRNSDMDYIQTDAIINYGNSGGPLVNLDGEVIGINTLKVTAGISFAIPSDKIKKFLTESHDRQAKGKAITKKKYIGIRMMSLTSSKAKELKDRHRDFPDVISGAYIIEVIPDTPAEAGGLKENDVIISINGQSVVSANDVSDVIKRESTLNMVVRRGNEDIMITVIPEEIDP
DAGLB inhibitor: diacylglycerol lipase beta (human) inhibition; Q8NCG7; HEK293T DAGLB membrane lysate, EnzChek fluorogenic substrate; inhibition, % at 5.17 µM; 340,000 compounds, 0.059% hits; in the data active = inhibition above about 34%
rCAG bind conf: r(CAG) RNA repeat binding, confirmation; inhibition, % at 3 µM; TO-PRO-1 dye displacement fluorescence; 4,300 compounds, 70% hits; AID 652065; shares compounds with rCAG binder;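 active = inhibition above a per-plate cutoff, the mean inhibition of sample wells plus 3 SD, cut at about 35% in these data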;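 also: loss of TO-PRO-1 fluorescence as compound displaces dye from 1x1 AA loop RNA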
dCAG dye counter: counter-screen for rCAG RNA binders: DNA CAG dye complex inhibitors. shares compounds with rCAG binder. d(CAG) DNA oligo TO-PRO-1 dye displacement, fluorescence. 4,300 compounds, 94% hits. inhibition, % at 3 µM;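 active = inhibition above its plate's cutoff, the mean test-well inhibition plus 3 SD, cut at about 4.8% in these data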;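 also: hits displace the dye from DNA and so lower well fluorescence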
Numbers stand for hits.

Results for CCOc1ccc(NC(=O)N2CC(C)OC(C)C2)cc1 (stereo unspecified) ?
LEDGF integ inh: inactive; mABHD4 FP: inactive; rCAG binder: inactive; PRMT1 FP inh: inactive; HTRA1 inhibitor: inactive; DAGLB inhibitor: inactive

Results for COC(=O)C1=C(C)N(Cc2ccccc2C(F)(F)F)C(=NCc2ccccc2)NC1c1ccc(F)cc1 (stereo unspecified) ?
LEDGF integ inh: inactive; mABHD4 FP: inactive; rCAG binder: inactive; PRMT1 FP inh: inactive

What do the screens show for `CCCCNC(=O)c1onc(CSc2ccc(C(C)C)cc2)c1C(=O)O`?
LEDGF integ inh: inactive; mABHD4 FP: inactive; rCAG binder: 51.4; PRMT1 FP inh: inactive; HTRA1 inhibitor: inactive; DAGLB inhibitor: inactive; rCAG bind conf: 47.5; dCAG dye counter: 11.4

Results for Cc1ccc(-n2c(SCC(=O)NNC(=S)Nc3ccccc3)nc3ccccc3c2=O)cc1 ?
LEDGF integ inh: inactive; mABHD4 FP: inactive; rCAG binder: 55; PRMT1 FP inh: inactive; HTRA1 inhibitor: inactive; DAGLB inhibitor: inactive; rCAG bind conf: 42; dCAG dye counter: 18

What do the screens show for `CC(=O)C1=C(O)C(=O)N(c2ccc(S(N)(=O)=O)cc2)C1c1cccc([N+](=O)[O-])c1` (stereo unspecified)?
LEDGF integ inh: inactive; mABHD4 FP: inactive; rCAG binder: inactive; PRMT1 FP inh: inactive; HTRA1 inhibitor: inactive; DAGLB inhibitor: inactive

Results for Cc1cc(C)cc(C(=O)OCC(=O)N2CCCC2)c1 ?
LEDGF integ inh: inactive; mABHD4 FP: inactive; rCAG binder: inactive; PRMT1 FP inh: inactive; HTRA1 inhibitor: inactive; DAGLB inhibitor: inactive

Results for O=C(CSc1nnc(-c2ccccc2F)n1C1CCCCC1)Nc1cc(C(=O)O)ccc1Cl ?
LEDGF integ inh: inactive; mABHD4 FP: inactive; rCAG binder: 38; PRMT1 FP inh: inactive; HTRA1 inhibitor: inactive; DAGLB inhibitor: inactive; rCAG bind conf: inactive; dCAG dye counter: 6.9

How did CC1(c2nnc(-c3ccccc3)o2)CC(c2cccnc2)=NO1 (stereo unspecified) do in these assays?
LEDGF integ inh: inactive; mABHD4 FP: inactive; rCAG binder: inactive; PRMT1 FP inh: inactive; HTRA1 inhibitor: inactive; DAGLB inhibitor: inactive

Results for CCOc1cc(CC(=O)N[C@@H](CC(C)C)c2ccccc2N2CCCCC2)ccc1C(=O)O ?
LEDGF integ inh: inactive; mABHD4 FP: inactive; rCAG binder: 47; PRMT1 FP inh: inactive; HTRA1 inhibitor: inactive; DAGLB inhibitor: inactive; rCAG bind conf: 36; dCAG dye counter: 9.8

Results for O=C(O)c1ccc(N2C(=O)CSC2=S)cc1 ?
LEDGF integ inh: inactive; mABHD4 FP: inactive; rCAG binder: inactive; PRMT1 FP inh: inactive; HTRA1 inhibitor: inactive; DAGLB inhibitor: inactive

What do the screens show for `Cc1ccsc1/C=C1\SC(=S)N(CC2CCCO2)C1=O` (stereo unspecified)?
LEDGF integ inh: inactive; mABHD4 FP: inactive; rCAG binder: 36; PRMT1 FP inh: inactive; HTRA1 inhibitor: inactive; DAGLB inhibitor: inactive; rCAG bind conf: inactive; dCAG dye counter: inactive

What do the screens show for `COc1ccc(/C=N/NC(=O)c2[nH]c3ccc(C)cc3c2-c2ccccc2)c(C(=O)O)c1OC`?
LEDGF integ inh: inactive; mABHD4 FP: inactive; rCAG binder: 39; PRMT1 FP inh: inactive; HTRA1 inhibitor: inactive; DAGLB inhibitor: inactive; rCAG bind conf: 46; dCAG dye counter: 15

What do the screens show for `Cc1c(CCC(=O)O)c(=O)oc2c(C)c3occ(-c4ccc(Cl)cc4)c3cc12`?
LEDGF integ inh: inactive; mABHD4 FP: inactive; rCAG binder: inactive; PRMT1 FP inh: inactive; HTRA1 inhibitor: inactive; DAGLB inhibitor: inactive

Results for O=C(Nc1ccc(Cl)cc1C(=O)O)c1ccc2c(c1)C(=O)N(Cc1ccco1)C2=O ?
LEDGF integ inh: inactive; mABHD4 FP: inactive; rCAG binder: 86; PRMT1 FP inh: inactive; HTRA1 inhibitor: inactive; DAGLB inhibitor: inactive; rCAG bind conf: 88; dCAG dye counter: 75

How did O=S(=O)(NCC(Nc1ccccc1)c1ccccc1)c1ccc(Cl)cc1 (stereo unspecified) do in these assays?
LEDGF integ inh: inactive; mABHD4 FP: inactive; rCAG binder: inactive; PRMT1 FP inh: inactive; HTRA1 inhibitor: inactive; DAGLB inhibitor: inactive

Results for O=C(Nc1ccccc1Cl)C1C2CCCCC21 (stereo unspecified) ?
LEDGF integ inh: inactive; mABHD4 FP: inactive; rCAG binder: inactive; PRMT1 FP inh: inactive; HTRA1 inhibitor: inactive; DAGLB inhibitor: inactive

How did CCOCCn1c(SC(C)C(C)=O)nc2c1c(=O)[nH]c(=O)n2C (stereo unspecified) do in these assays?
LEDGF integ inh: inactive; mABHD4 FP: inactive; rCAG binder: inactive; PRMT1 FP inh: inactive; HTRA1 inhibitor: inactive; DAGLB inhibitor: inactive

What do the screens show for `CCC(=O)c1ccc(OCC(=O)Nc2cc(S(=O)(=O)N3CCCCC3)ccc2N2CCN(CC)CC2)cc1`?
LEDGF integ inh: inactive; mABHD4 FP: inactive; rCAG binder: inactive; PRMT1 FP inh: inactive; HTRA1 inhibitor: inactive; DAGLB inhibitor: inactive

How did Nc1c(C(=O)Nc2nccs2)sc2nc(-c3cccs3)cc(C(F)(F)F)c12 do in these assays?
LEDGF integ inh: inactive; mABHD4 FP: inactive; rCAG binder: inactive; PRMT1 FP inh: inactive; HTRA1 inhibitor: inactive; DAGLB inhibitor: inactive

How did CCN(CCCNC(=O)CCCn1c(=O)[nH]c2ccccc2c1=O)c1cccc(C)c1 do in these assays?
LEDGF integ inh: inactive; mABHD4 FP: inactive; rCAG binder: inactive; PRMT1 FP inh: inactive; HTRA1 inhibitor: inactive; DAGLB inhibitor: inactive

How did CC(=O)NS(=O)(=O)c1ccc(NC(=O)c2ccc3c(c2)C(=O)N(CCC(C)C)C3=O)cc1 do in these assays?
LEDGF integ inh: inactive; mABHD4 FP: inactive; rCAG binder: 58; PRMT1 FP inh: inactive; HTRA1 inhibitor: inactive; DAGLB inhibitor: inactive; rCAG bind conf: 59; dCAG dye counter: 19

What do the screens show for `COc1ccc(/C=N/NC(=O)c2cc(-c3ccccc3)nc3ccccc23)c(C(=O)O)c1OC`?
LEDGF integ inh: inactive; mABHD4 FP: inactive; rCAG binder: inactive; PRMT1 FP inh: inactive; HTRA1 inhibitor: inactive; DAGLB inhibitor: inactive

Results for Cc1sc2nc3c(SC(C)C(=O)O)cc(C(=O)c4ccccc4O)cn3c(=O)c2c1C (stereo unspecified) ?
LEDGF integ inh: inactive; mABHD4 FP: inactive; rCAG binder: 77; PRMT1 FP inh: inactive; HTRA1 inhibitor: inactive; DAGLB inhibitor: inactive; rCAG bind conf: 85; dCAG dye counter: 61

Results for O=C(CSc1nc2cc(C(=O)O)ccc2c(=O)n1-c1ccc(F)cc1)Nc1ccc(F)c(F)c1F ?
LEDGF integ inh: inactive; mABHD4 FP: inactive; rCAG binder: 39; PRMT1 FP inh: inactive; HTRA1 inhibitor: inactive; DAGLB inhibitor: inactive; rCAG bind conf: inactive; dCAG dye counter: inactive

Results for COc1cccc(/C=C(/C#N)c2ccc(Cl)cc2)c1OCc1cccc(C(=O)O)c1 ?
LEDGF integ inh: inactive; mABHD4 FP: inactive; rCAG binder: 42; PRMT1 FP inh: inactive; HTRA1 inhibitor: inactive; DAGLB inhibitor: inactive; rCAG bind conf: 69; dCAG dye counter: 29
